# Assays:
# [1] = Plasma clearance in rat; assay type: ADME, organism-based; conditions: read-out: Clp
# Method in brief: (§1)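 Sprague-Dawley rats and male beagle dogs, dosed as trifluoroacetate salts (mg/kg; n = 3, some n = 2). Rat vehicle: iv 20% DMSO/[…] with po PEG-400, or iv 20% DMSO/80% saline with po 50% PEG-400/50% H2O. Dog vehicle: iv 20% DMSO/40% PEG-400/40% H2O, po PEG-400. Plasma levels measured by HPLC–MS/MS; noncompartmental analysis; terminal half-life from iv.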
# [2] = Oral bioavailability in dog at a dose of 2 mg/kg; assay type: ADME, organism-based, Canis lupus familiaris; conditions: in vivo; method in brief: as §1
# [3] = tested on: Huh-7; test: Effective concentration required to inhibit replication of subgenomic HCV RNA in HUH-7 cells; assay type: functional, cell-based; conditions: Homo sapiens
# Method in brief: (§2)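 Subgenomic HCV replicon in HUH-7 cells, run in medium with 10% fetal calf serum (a modification of Bartenschlager's method). EC50 was determined only for compounds giving >50% inhibition in an initial screen at a fixed 5 μM. Values are the arithmetic mean ± half-range or standard error of at least two independent determinations, or from a single experiment where noted.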
# [4] = Oral bioavailability in rat (dose 3 mg/kg); assay type: ADME, organism-based; conditions: in vivo; method in brief: as §1
# [5] = Plasma clearance in dog; assay type: ADME, organism-based, Canis lupus familiaris; conditions: read-out: Clp; method in brief: as §1
# [6] = target: T1, pregnane X receptor (PXR, NR1I2) (Homo sapiens, UniProt O75469); test: Inhibition of pregnane X receptor mediated activation of alkaline phosphatase reporter gene at 10 uM; assay type: functional
# T1 sequence (O75469 whole entry): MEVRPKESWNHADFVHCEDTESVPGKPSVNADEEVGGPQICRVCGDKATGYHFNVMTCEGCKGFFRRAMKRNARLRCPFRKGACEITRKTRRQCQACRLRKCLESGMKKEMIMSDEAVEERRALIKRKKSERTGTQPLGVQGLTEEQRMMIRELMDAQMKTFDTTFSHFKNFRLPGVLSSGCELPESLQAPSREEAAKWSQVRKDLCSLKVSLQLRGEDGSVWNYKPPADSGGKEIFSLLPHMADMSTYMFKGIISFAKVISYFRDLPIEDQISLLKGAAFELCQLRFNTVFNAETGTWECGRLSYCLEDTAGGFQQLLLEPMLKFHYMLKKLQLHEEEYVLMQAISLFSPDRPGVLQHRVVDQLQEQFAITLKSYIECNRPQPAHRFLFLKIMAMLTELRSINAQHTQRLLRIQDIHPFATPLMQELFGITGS
# Method in brief: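 HepG2 cells were cotransfected with a human PXR expression vector and a secreted alkaline phosphatase (SEAP) reporter driven by a synthetic PXR-responsive element. Cells were incubated 48 h with or without test compound, and SEAP activity was read with a commercial detection kit.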
# [7] = Plasma half life following 3 mg/kg iv administration in rat; assay type: ADME, organism-based; parameters: dose 3 mg/kg, route intravenous; method in brief: as §1
# [8] = target: T2, RNA-directed RNA polymerase (Hepacivirus hominis, UniProt O39930); test: Inhibitory activity against by hepatitis C virus NS5B polymerase
# Method in brief: (§3)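 Purified ΔC55 NS5B polymerase assayed with heterogenic template RNA. IC50 values come from a single experiment or are arithmetic means of multiple experiments, as footnoted; some were measured in duplicate.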
# [9] = Plasma half life following 0.5 mg/kg iv administration in dog
# [10] = tested on: Huh-7; test: Effective concentration required to inhibit replication of subgenomic HCV RNA in HUH-7 cells in the presence of 10% fetal calf serum; assay type: functional, cell-based; conditions: Homo sapiens; method in brief: as §2
# [11] = Plasma clearance in dod; assay type: ADME, organism-based, Canis lupus familiaris; conditions: dog, read-out: Clp; method in brief: as §1
# [12] = tested on: Huh-7; test: Effective concentration required to inhibit replication of subgenomic HCV RNA in HUH-7 cells in the presence of 50% normal human serum; assay type: functional, cell-based
# Method in brief: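 Subgenomic HCV replicon in HUH-7 cells run under high-serum conditions with 50% normal human serum in place of 10% fetal calf serum. EC50 values are the arithmetic mean ± half-range or standard error of at least two independent determinations.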
# [13] = target: T2, RNA-directed RNA polymerase; test: Inhibitory activity against hepatitis C virus NS5B polymerase enzyme; Range=6-9 nM; method in brief: as §3
# [14] = Plasma clearance after intravenous administration of 1 mg/kg in dog; assay type: ADME, organism-based, Canis lupus familiaris; parameters: dose 1 mg/kg, route intravenous; conditions: read-out: Clp; method in brief: as §1
# [15] = Plasma half life following 1 mg/kg iv administration in dog; assay type: ADME, organism-based, Canis lupus familiaris; parameters: dose 1 mg/kg, route intravenous; method in brief: as §1
# T2 sequence (O39930 whole entry): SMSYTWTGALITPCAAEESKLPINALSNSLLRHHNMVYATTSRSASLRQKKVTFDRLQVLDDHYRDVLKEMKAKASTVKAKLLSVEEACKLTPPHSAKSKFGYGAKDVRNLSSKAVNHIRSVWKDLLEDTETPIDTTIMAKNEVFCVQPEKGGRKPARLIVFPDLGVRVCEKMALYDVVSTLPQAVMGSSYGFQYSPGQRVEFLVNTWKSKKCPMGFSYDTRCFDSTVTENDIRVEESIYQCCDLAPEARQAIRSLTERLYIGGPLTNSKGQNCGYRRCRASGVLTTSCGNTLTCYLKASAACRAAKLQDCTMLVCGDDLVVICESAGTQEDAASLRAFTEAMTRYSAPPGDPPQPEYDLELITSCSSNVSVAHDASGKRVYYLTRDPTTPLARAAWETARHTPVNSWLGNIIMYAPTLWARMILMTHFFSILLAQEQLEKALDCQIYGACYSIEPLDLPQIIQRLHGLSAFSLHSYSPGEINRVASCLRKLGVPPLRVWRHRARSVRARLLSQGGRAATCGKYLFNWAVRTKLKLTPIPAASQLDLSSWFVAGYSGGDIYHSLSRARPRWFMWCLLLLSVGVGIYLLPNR
clearance [1] [mL/min/kg],bioavailability [2] [%],EC50 [3] [nM],bioavailability [4] [%],clearance [5] [mL/min/kg],inhibition at 10 µM [6] [%],half-life [7] [h],IC50 [8] [nM],half-life [9] [h],EC50 [10] [nM],clearance [11] [mL/min/kg],IC50 [13] [nM],clearance [14] [mL/min/kg],half-life [15] [h],Structure (SMILES),EC50 [12] [nM]
51,28,300,1.9,22,10,1.5,18,1.2,–,–,–,–,–,CN1CCCC(CN(C)C(=O)Cn2c(-c3ccccc3)c(C3CCCCC3)c3ccc(C(=O)O)cc32)C1 (centres undefined),–
44,51,–,10,–,–,3.1,–,–,127,9,9,9,5,CCN(CC)C1CCN(C(=O)Cn2c(-c3ccc(Cl)cc3)c(C3CCCCC3)c3ccc(C(=O)O)cc32)CC1,454
